Data reported in ChEMBL document CHEMBL3297713, “Discovery, optimization, and biological evaluation of 5-(2-(trifluoromethyl)phenyl)indazoles as a novel class of transient receptor potential A1 (TRPA1) antagonists” (J Med Chem, 2014).
Active and inactive are the calls of the source.

How the values were obtained:
[1] = biological target: Transient receptor potential cation channel subfamily A member 1 (Homo sapiens, UniProt O75762); experiment: Antagonist activity at human TRPA1 expressed in CHO-TREX cells assessed as inhibition of cinnamaldehyde-induced calcium flux incubated 10 mins prior to cinnamaldehyde addition by FLIPR assay relative to control; format: cell-based
Sequence of Transient receptor potential cation channel subfamily A member 1 (Homo sapiens, UniProt O75762) (O75762 whole entry): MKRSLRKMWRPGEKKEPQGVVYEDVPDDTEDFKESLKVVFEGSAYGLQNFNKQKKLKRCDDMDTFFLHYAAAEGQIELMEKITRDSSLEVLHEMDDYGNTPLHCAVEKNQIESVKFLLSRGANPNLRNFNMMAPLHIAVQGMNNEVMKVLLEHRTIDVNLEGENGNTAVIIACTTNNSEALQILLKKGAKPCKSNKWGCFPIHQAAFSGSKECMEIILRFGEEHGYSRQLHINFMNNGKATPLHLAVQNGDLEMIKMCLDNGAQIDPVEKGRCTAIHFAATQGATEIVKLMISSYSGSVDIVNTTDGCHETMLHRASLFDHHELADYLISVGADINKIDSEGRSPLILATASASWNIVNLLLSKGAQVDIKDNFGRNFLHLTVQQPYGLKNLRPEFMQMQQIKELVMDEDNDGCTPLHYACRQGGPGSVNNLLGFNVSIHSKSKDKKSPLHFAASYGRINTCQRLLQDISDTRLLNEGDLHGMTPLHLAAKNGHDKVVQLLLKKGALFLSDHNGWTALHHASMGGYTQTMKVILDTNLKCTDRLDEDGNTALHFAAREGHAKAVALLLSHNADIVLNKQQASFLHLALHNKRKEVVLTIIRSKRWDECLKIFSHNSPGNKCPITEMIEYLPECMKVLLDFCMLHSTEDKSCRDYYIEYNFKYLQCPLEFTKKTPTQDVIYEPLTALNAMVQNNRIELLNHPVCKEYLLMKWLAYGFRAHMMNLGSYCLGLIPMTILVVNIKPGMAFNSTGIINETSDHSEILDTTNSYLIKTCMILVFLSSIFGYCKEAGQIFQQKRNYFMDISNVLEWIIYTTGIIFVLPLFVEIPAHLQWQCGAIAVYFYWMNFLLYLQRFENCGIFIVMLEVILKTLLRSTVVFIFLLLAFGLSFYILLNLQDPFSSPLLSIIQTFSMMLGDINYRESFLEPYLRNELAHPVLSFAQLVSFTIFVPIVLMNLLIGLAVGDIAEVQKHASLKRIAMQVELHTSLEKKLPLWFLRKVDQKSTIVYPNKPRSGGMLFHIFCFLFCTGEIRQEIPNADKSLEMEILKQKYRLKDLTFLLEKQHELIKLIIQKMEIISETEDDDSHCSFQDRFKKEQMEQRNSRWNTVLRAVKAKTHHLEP
In short: (§1)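 TRPA1-expressing CHO-TREX cells, channel expression induced with tetracycline (0.5 µg/mL human, 1 µg/mL mouse or rat). Cells loaded with Fluo4-AM for 90 min at room temperature, washed, then test agent added in HBSS/20 mM HEPES/2.5 mM probenecid/0.1% BSA. Agonist added 10 min later at EC80: human cinnamaldehyde 30 µM, AITC 2.5 µM, dibenzoxazepine-carboxamide 5 nM; rat and mouse cinnamaldehyde 40 µM. FLIPR calcium flux; mean of triplicates fitted to sigmoidal dose-response curves.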

[2] = biological target: Transient receptor potential cation channel subfamily A member 1 (Mus musculus) (UniProt Q8BLA8); experiment: (§2) Antagonist activity at mouse TRPA1 expressed in CHO-TREX cells assessed as inhibition of cinnamaldehyde-induced calcium flux incubated 10 mins prior to cinnamaldehyde addition by FLIPR assay relative to control; format: cell-based; parameters: concentration or dose not given beside the values; in short: as §1
Sequence of Transient receptor potential cation channel subfamily A member 1 (Mus musculus) (Q8BLA8 whole entry): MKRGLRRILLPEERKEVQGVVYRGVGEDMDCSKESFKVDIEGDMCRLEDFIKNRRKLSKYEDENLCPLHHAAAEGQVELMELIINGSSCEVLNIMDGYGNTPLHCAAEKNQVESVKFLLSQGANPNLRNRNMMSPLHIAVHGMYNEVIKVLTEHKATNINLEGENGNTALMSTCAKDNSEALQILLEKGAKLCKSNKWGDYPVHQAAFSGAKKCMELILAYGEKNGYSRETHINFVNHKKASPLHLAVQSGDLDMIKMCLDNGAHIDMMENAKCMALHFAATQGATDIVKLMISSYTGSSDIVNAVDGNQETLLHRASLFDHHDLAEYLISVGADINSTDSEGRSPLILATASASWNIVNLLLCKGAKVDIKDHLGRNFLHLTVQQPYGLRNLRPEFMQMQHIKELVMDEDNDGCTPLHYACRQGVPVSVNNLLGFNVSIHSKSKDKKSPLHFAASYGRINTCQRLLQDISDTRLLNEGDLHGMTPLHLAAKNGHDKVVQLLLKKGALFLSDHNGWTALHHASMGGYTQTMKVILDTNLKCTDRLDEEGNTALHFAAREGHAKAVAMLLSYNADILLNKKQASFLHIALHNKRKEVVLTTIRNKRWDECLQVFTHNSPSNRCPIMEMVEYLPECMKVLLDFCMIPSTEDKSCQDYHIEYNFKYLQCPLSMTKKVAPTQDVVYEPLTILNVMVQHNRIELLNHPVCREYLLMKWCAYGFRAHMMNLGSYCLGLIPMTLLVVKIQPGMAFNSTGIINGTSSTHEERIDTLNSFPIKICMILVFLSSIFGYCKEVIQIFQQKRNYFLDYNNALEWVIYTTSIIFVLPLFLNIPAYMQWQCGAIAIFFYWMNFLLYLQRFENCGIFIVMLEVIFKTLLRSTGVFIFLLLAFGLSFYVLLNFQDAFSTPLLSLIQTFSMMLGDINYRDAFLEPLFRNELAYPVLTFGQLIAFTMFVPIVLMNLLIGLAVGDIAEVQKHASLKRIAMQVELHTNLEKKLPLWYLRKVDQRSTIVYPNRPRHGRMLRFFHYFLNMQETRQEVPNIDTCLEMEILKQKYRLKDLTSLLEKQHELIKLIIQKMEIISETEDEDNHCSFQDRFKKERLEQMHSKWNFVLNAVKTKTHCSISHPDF

[3] = biological target: Transient receptor potential cation channel subfamily A member 1 (Mus musculus, UniProt Q8BLA8); experiment: as §2; format: cell-based; in short: as §1
Sequence of Transient receptor potential cation channel subfamily A member 1 (Mus musculus, UniProt Q8BLA8) (Q8BLA8 whole entry): as above

[4] = biological target: T1, Transient receptor potential cation channel subfamily V member 3 (Homo sapiens) (UniProt Q8NET8); experiment: (§3) Antagonist activity at human TRPV3 expressed in CHOK1 cells assessed as inhibition of 2-APB-induced calcium flux incubated 10 mins prior to 2-APB addition by FLIPR assay relative to control; format: cell-based; parameters: concentration or dose not given beside the values; conditions: CHO-K1
T1 sequence (whole entry): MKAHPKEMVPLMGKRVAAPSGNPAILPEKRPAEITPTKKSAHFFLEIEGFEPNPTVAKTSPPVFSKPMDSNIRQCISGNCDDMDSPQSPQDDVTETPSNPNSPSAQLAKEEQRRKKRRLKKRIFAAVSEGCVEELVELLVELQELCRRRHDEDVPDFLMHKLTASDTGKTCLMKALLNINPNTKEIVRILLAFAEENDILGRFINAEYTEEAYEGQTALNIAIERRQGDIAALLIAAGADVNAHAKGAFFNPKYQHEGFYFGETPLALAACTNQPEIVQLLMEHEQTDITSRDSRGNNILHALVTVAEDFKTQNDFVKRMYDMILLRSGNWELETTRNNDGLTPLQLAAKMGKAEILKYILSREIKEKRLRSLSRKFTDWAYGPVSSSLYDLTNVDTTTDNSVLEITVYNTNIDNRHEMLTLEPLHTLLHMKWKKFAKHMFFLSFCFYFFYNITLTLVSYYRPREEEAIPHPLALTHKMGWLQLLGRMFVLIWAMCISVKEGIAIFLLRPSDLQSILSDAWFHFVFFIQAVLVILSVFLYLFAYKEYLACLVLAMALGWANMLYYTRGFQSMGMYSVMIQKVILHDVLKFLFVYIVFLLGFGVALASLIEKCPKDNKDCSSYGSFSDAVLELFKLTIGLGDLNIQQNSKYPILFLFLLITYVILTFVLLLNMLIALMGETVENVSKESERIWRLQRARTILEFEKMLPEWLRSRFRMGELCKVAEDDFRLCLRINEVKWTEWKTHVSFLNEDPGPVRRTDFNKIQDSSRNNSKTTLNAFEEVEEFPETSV

[5] = biological target: T2, Transient receptor potential cation channel subfamily V member 3 (Homo sapiens, UniProt Q8NET8); experiment: as §3; format: cell-based, CHO-K1
T2 sequence (Q8NET8 whole entry): T1 sequence (whole entry)

CHO-K1 [6] = experiment: Selectivity ratio of IC50 for human TRPV1 expressed in CHOK1 cells to IC50 for human TRPA1 expressed in CHO-TREX cells; format: cell-based
In short: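 Stable hTRPV1 CHO-K1 and tetracycline-induced (0.5 µg/mL) hTRPA1 CHO-TREX cells were loaded with Fluo4-AM for 90 min at room temperature and read on FLIPR. Antagonist preincubation was 10 min before EC80 agonist: capsaicin 40 nM (TRPV1); cinnamaldehyde 30 µM, AITC 2.5 µM or dibenzoxazepine carboxamide 5 nM (TRPA1). Buffer contained probenecid and BSA. IC50s were fitted from triplicate means of max−min calcium signal.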

CHO-K1 [7] = experiment: Selectivity ratio of IC50 for human TRPV3 expressed in CHOK1 cells to IC50 for human TRPA1 expressed in CHO-TREX cells; format: cell-based
In short: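 Calcium influx was measured by FLIPR in Fluo4-AM-loaded cells: hTRPV3 CHO-K1 challenged with 40 µM 2-APB, and hTRPA1 CHO-TREX (0.5 µg/mL tetracycline) challenged with 30 µM cinnamaldehyde, 2.5 µM AITC or 5 nM dibenzoxazepine carboxamide, all at EC80. Compounds were added 10 min ahead of agonist in HEPES-buffered HBSS with probenecid. Sigmoidal curves were fitted to triplicate means.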

[8] = Volume of distribution at steady state in Wistar rat at 5 mg/kg, iv; format: ADME, organism-based; parameters: dose 5 mg/kg, route intravenous; conditions: in vivo, read-out: Vdss
In short: (§4)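 Wistar rats given 5 mg/kg i.v. at 2.5 mg/mL in 10% EtOH/30% PEG300/60% solutol.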

[9] = Half life in Wistar rat at 5 mg/kg, iv; format: ADME, organism-based; parameters: dose 5 mg/kg, route intravenous; conditions: in vivo; in short: as §4
[10] = AUC in Wistar rat at 10 mg/kg, po; format: ADME, organism-based; parameters: dose 10 mg/kg, route oral; conditions: plasma
In short: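 Male Wistar rats dosed orally at 10 mg/kg as a suspension in 0.5% methylcellulose/0.5% Tween80.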

Mus musculus [11] = experiment: Reversal of mustard oil-induced allodynia in C57Bl6 mouse at 10 mg/kg, po administered 48 hrs post mustard oil challenge measured after 1 hr; format: functional, organism-based; parameters: dose 10 mg/kg
In short: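 Male C57Bl6 mice (20-25 g) under isoflurane received intracolonic mustard oil (0.25% in 70% ethanol). Oral vehicle or 3, 10 or 30 mg/kg given 48 h later. Abdominal von Frey filaments (0.02–15 g, ascending, up to 6 s) applied 1 h after dosing; the lowest force giving retraction, jumping, licking or scratching was taken as the threshold.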

[12] = Clearance in Balb/C mouse at 5 mg/kg, iv; format: ADME, organism-based; parameters: dose 5 mg/kg, route intravenous; conditions: in vivo
In short: (§5)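 Balb/C mice given 5 mg/kg i.v. at 2.5 mg/mL in 10% EtOH/30% PEG300/60% solutol.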

[13] = Volume of distribution at steady state in Balb/C mouse at 5 mg/kg, iv; format: ADME, organism-based; parameters: dose 5 mg/kg, route intravenous; conditions: in vivo, read-out: Vdss; in short: as §5
[14] = AUC in Balb/C mouse at 20 mg/kg, po; format: ADME, organism-based; parameters: dose 20 mg/kg, route oral; conditions: plasma
In short: (§6)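 Balb/C mice dosed by oral gavage at 20 mg/kg as a suspension in 0.5% methylcellulose/0.5% Tween80.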

[15] = Tmax in Balb/C mouse at 20 mg/kg, po; format: ADME, organism-based; parameters: dose 20 mg/kg, route oral; conditions: in vivo; in short: as §6
Mus musculus [16] = experiment: Reduction in sensitivity to cold surface in po dosed naive mouse assessed as latency to respond with behavioral queues measured after 40 mins; format: functional, organism-based
In short: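 Naive mice (n = 7 per group) gavaged with vehicle (0.5% methylcellulose/0.5% Tween80), 10 or 100 mg/kg. After 40 min acclimation at room temperature, each mouse was placed on a −5 °C Peltier cold plate for up to 2 min. Latency to first jump, brisk hindpaw lift or flick/lick was recorded.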

Rattus norvegicus = experiment: Induction of hyperthermia in naive rat at 10 to 100 mg/kg, po after 1 to 6 hrs; format: organism-based; parameters: route oral; conditions: in vivo
In short: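 Rat rectal temperature measured by probe before and 1, 3 and 6 h after oral vehicle (0.5% methylcellulose/0.5% Tween 80) or 10, 30 or 100 mg/kg p.o. WIN55,212-2 (6 mg/kg s.c.) served as comparator.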

IC50 [1]: 15 nM
inhibition [1]: 99%
inhibition [2]: 100%
IC50 [3]: 53 nM
inhibition [4]: 0%
IC50 [5]: > 30000 nM
Vd [8]: 2.39 L/kg
half-life [9]: 4.3 h
AUC [10]: 9.31 µM·h
clearance [12]: 39.3 mL/min/kg
Vd [13]: 4.07 L/kg
AUC [14]: 5.59 µM·h
Tmax [15]: 0.5 h
SMILES: Cc1cc2[nH]ncc2cc1-c1ccccc1C(F)(F)F
Ratio IC50 (CHO-K1 [6]): > 100
Ratio IC50 (CHO-K1 [7]): > 100
Activity (Mus musculus [11]): Active
Activity (Mus musculus [16]): Dose-dependent effect
Activity (Rattus norvegicus): Non-toxic
